In brackets after ≈: the same amount, converted by molar mass.
Legend:
[1] = Association constant determined at pH 9; Value ranges from 5E4-7.5E4; type: ADME
Enterococcus faecalis = assay: Minimum inhibitory concentration against Enterococcus faecalis ATCC 7080; type: functional
Procedure, shortened: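 Microbroth dilution MIC (µg/mL), final inoculum 10^4 cfu/mL, incubated 24 h at 37 °C in air.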

Escherichia coli [2] = assay: Minimum inhibitory concentration against Escherichia coli L 47; type: functional
Procedure, shortened: (§1)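 MIC (µg/mL) by microbroth dilution in Iso-Sensitest broth; final inoculum 10^4 cfu/mL; 24 h at 37 °C in air.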

Proteus vulgaris [3] = assay: Minimum inhibitory concentration against Proteus vulgaris ATCC 881; type: functional; procedure, shortened: as §1
Pseudomonas aeruginosa [4] = assay: Minimum inhibitory concentration against Pseudomonas aeruginosa ATCC 10145; type: functional; procedure, shortened: as §1
Staphylococcus aureus = assay: Minimum inhibitory concentration against Staphylococcus aureus L 165; type: functional; procedure, shortened: as §1
Streptococcus pyogenes [5] = assay: Efficacy of compound administered subcutaneously against Streptococcus pyogenes L 49 Septicemia in mouse; type: functional; settings: sc
Procedure, shortened: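 Mice were infected intraperitoneally with about 10^5 Strep. pyogenes L 49 cells, about 100 times the 50% lethal dose. Groups of 5–8 mice were treated once right after challenge, by the route stated in the line. ED50 (mg/kg) was derived from percentage survival at each dose on day 7 (Spearman-Kärber).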

Streptococcus pyogenes [6] = assay: Minimum inhibitory concentration of compound was determined against Streptococcus pyogenes L 49 in mouse; type: functional
[7] = test system: Staphylococcus epidermidis; assay: Minimum inhibitory concentration against Staphylococcus epidermidis ATCC 12228; type: functional; procedure, shortened: as §1
Streptococcus pneumoniae = assay: Minimum inhibitory concentration against Streptococcus pneumoniae L 44; type: functional
Procedure, shortened: (§2)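 MIC (µg/mL) by microbroth dilution in Todd-Hewitt broth, final inoculum 10^4 cfu/mL, incubated 24 h at 37 °C in air.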

[8] = test system: Staphylococcus haemolyticus; assay: Minimum inhibitory concentration against Staphylococcus haemolyticus L 602; type: functional; procedure, shortened: as §1
Streptococcus pyogenes [9] = assay: Minimum inhibitory concentration against Streptococcus pyogenes L 49; type: functional; procedure, shortened: as §2
Escherichia coli [10] = assay: Efficacy of compound administered intravenously against Escherichia coli L47 Septicemia in mouse; type: functional; settings: iv
Procedure, shortened: (§3)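 Mouse septicemia from intraperitoneal injection of about 10^4 cells of E. coli L 47, about 100 times the 50% lethal dose. Groups of five to eight mice each got a single dose immediately after infection, by the route stated in the line. ED50 in mg/kg was calculated from percent survivors at each dose on day 7 (Spearman-Kärber).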

Escherichia coli [11] = assay: Efficacy of compound administered subcutaneously against Escherichia coli L47 Septicemia in mouse; type: functional; settings: sc; procedure, shortened: as §3
Mus musculus = organism: Mus musculus; assay: Number of survivors mouse to that of treated with compound; 7 out of 8 survived; type: functional
Bacteroides fragilis [12] = assay: Minimum inhibitory concentration of compound was determined against Bacteroides fragilis L 1236; type: functional
Procedure, shortened: (§4)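 Microbroth dilution MIC (µg/mL) in Wilkins-Chalgren broth, final inoculum 10^5 cfu/mL, incubated 48 h in an anaerobic chamber.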

Bacteroides fragilis [13] = assay: Minimum inhibitory concentration of compound was determined against Bacteroides fragilis L 1010; type: functional; procedure, shortened: as §4
Bacteroides fragilis [14] = assay: Minimum inhibitory concentration of compound was determined against Bacteroides fragilis L 1011; type: functional; procedure, shortened: as §4
Enterobacter cloacae [15] = assay: Minimum inhibitory concentration of compound was determined against Enterobacter cloacae L 1485; type: functional; procedure, shortened: as §1
Enterobacter cloacae [16] = assay: Minimum inhibitory concentration of compound was determined against Enterobacter cloacae L 1504; type: functional; procedure, shortened: as §1
Escherichia coli [17] = assay: Minimum inhibitory concentration of compound was determined against Escherichia coli L 1153; type: functional; procedure, shortened: as §1
Escherichia coli [18] = assay: Minimum inhibitory concentration of compound was determined against Escherichia coli L 1347; type: functional; procedure, shortened: as §1
Escherichia coli [19] = assay: Minimum inhibitory concentration of compound was determined against Escherichia coli L 1484; type: functional; procedure, shortened: as §1
Escherichia coli [20] = assay: Minimum inhibitory concentration of compound was determined against Escherichia coli L 1513; type: functional; procedure, shortened: as §1
Escherichia coli [21] = assay: Minimum inhibitory concentration of compound was determined against Escherichia coli L 1536; type: functional; procedure, shortened: as §1
Escherichia coli [22] = assay: Minimum inhibitory concentration of compound was determined against Escherichia coli L 1572; type: functional; procedure, shortened: as §1
Klebsiella pneumoniae [23] = assay: Minimum inhibitory concentration of compound was determined against Klebsiella pneumoniae L 1481; type: functional; procedure, shortened: as §1
Klebsiella pneumoniae [24] = assay: Minimum inhibitory concentration of compound was determined against Klebsiella pneumoniae L 1499; type: functional; procedure, shortened: as §1
Proteus mirabilis [25] = assay: Minimum inhibitory concentration of compound was determined against Proteus mirabilis L 1157; type: functional; procedure, shortened: as §1
Proteus mirabilis [26] = assay: Minimum inhibitory concentration of compound was determined against Proteus mirabilis L 1356; type: functional; procedure, shortened: as §1
Proteus vulgaris [27] = assay: Minimum inhibitory concentration of compound was determined against Proteus vulgaris L 1539; type: functional; procedure, shortened: as §1
Pseudomonas aeruginosa [28] = assay: Minimum inhibitory concentration of compound was determined against Pseudomonas aeruginosa L 1348; type: functional; procedure, shortened: as §1
Pseudomonas aeruginosa [29] = assay: Minimum inhibitory concentration of compound was determined against Pseudomonas aeruginosa L 1138; type: functional; procedure, shortened: as §1
Pseudomonas aeruginosa [30] = assay: Minimum inhibitory concentration of compound was determined against Pseudomonas aeruginosa L 1533; type: functional; procedure, shortened: as §1
Serratia marcescens [31] = assay: Minimum inhibitory concentration of compound was determined against Serratia marcescens L 1506; type: functional; procedure, shortened: as §1
Salmonella typhimurium = assay: Minimum inhibitory concentration of compound was determined against Salmonella Typhimurium L 35; type: functional, Salmonella enterica subsp. enterica serovar Typhimurium; settings: Salmonella enterica; procedure, shortened: as §1
Shigella sonnei = assay: Minimum inhibitory concentration of compound was determined against Shigella sonnei L 363; type: functional; procedure, shortened: as §1
Shigella dysenteriae = assay: Minimum inhibitory concentration of compound was determined against Shigella dysentariae L155; type: functional
Serratia marcescens [32] = assay: Minimum inhibitory concentration of compound was determined against Serratia marcescens L 1488; type: functional; procedure, shortened: as §1
Pseudomonas aeruginosa [33] = assay: Minimum inhibitory concentration of compound was determined against Pseudomonas aeruginosa L 1498; type: functional; procedure, shortened: as §1

NCCCNCCCNC(=O)[C@H]1NC(=O)[C@H]2NC(=O)[C@H](NC(=O)[C@@H]3NC(=O)[C@H]4NC(=O)[C@@H](Cc5ccc(c(Cl)c5)Oc5cc3cc(c5O)Oc3ccc(cc3Cl)[C@H]2O)NC(=O)[C@H](N)c2ccc(O)c(c2)Oc2cc(O)cc4c2)c2ccc(O)c(c2)-c2c(O)cc(O)cc21
Ka [1]: 50000 M⁻¹ | MIC (Enterococcus faecalis): 0.125 µg/mL (≈ 0.0953 µM) | MIC (Escherichia coli [2]): 1 µg/mL (≈ 0.762 µM) | MIC (Proteus vulgaris [3]): 32 µg/mL (≈ 24.4 µM) | MIC (Pseudomonas aeruginosa [4]): 8 µg/mL (≈ 6.1 µM) | MIC (Staphylococcus aureus): 0.063 µg/mL (≈ 0.048 µM) | ED50 (Streptococcus pyogenes [5]): 1.65 mg/kg | MIC (Streptococcus pyogenes [6]): 0.13 µg/mL (≈ 0.0991 µM) | MIC [7]: 0.032 µg/mL (≈ 0.0244 µM) | MIC (Streptococcus pneumoniae): 0.125 µg/mL (≈ 0.0953 µM) | MIC [8]: 0.125 µg/mL (≈ 0.0953 µM) | MIC (Streptococcus pyogenes [9]): 0.063 µg/mL (≈ 0.048 µM)

NCCCN(CCCN)CCCNC(=O)[C@H]1NC(=O)[C@H]2NC(=O)[C@H](NC(=O)[C@@H]3NC(=O)[C@H]4NC(=O)[C@@H](Cc5ccc(c(Cl)c5)Oc5cc3cc(c5O)Oc3ccc(cc3Cl)[C@H]2O)NC(=O)[C@H](N)c2ccc(O)c(c2)Oc2cc(O)cc4c2)c2ccc(O)c(c2)-c2c(O)cc(O)cc21
ED50 (Escherichia coli [10]): < 40 mg/kg | ED50 (Escherichia coli [11]): 40 mg/kg | MIC (Enterococcus faecalis): 0.125 µg/mL (≈ 0.0913 µM) | MIC (Escherichia coli [2]): 1 µg/mL (≈ 0.73 µM) | Survivors (Mus musculus): 7 | MIC (Proteus vulgaris [3]): 128 µg/mL (≈ 93.5 µM) | MIC (Pseudomonas aeruginosa [4]): 8 µg/mL (≈ 5.84 µM) | MIC (Staphylococcus aureus): 0.125 µg/mL (≈ 0.0913 µM) | ED50 (Streptococcus pyogenes [5]): 0.72 mg/kg | MIC (Streptococcus pyogenes [6]): 0.06 µg/mL (≈ 0.0438 µM) | MIC [7]: 0.008 µg/mL (≈ 0.00584 µM) | MIC (Streptococcus pneumoniae): 0.125 µg/mL (≈ 0.0913 µM) | MIC [8]: 0.063 µg/mL (≈ 0.046 µM) | MIC (Streptococcus pyogenes [9]): 0.063 µg/mL (≈ 0.046 µM)

CNCCCN(C)C(=O)[C@H]1NC(=O)[C@H]2NC(=O)[C@H](NC(=O)[C@@H]3NC(=O)[C@H]4NC(=O)[C@@H](Cc5ccc(c(Cl)c5)Oc5cc3cc(c5O)Oc3ccc(cc3Cl)[C@H]2O)NC(=O)[C@H](N)c2ccc(O)c(c2)Oc2cc(O)cc4c2)c2ccc(O)c(c2)-c2c(O)cc(O)cc21
MIC (Bacteroides fragilis [12]): 64 µg/mL (≈ 49.9 µM) | MIC (Bacteroides fragilis [13]): 32 µg/mL (≈ 24.9 µM) | MIC (Bacteroides fragilis [14]): 32 µg/mL (≈ 24.9 µM) | MIC (Enterobacter cloacae [15]): 32 µg/mL (≈ 24.9 µM) | MIC (Enterobacter cloacae [16]): 32 µg/mL (≈ 24.9 µM) | MIC (Enterococcus faecalis): 0.125 µg/mL (≈ 0.0974 µM) | MIC (Escherichia coli [17]): 4 µg/mL (≈ 3.12 µM) | MIC (Escherichia coli [18]): 8 µg/mL (≈ 6.23 µM) | MIC (Escherichia coli [19]): 16 µg/mL (≈ 12.5 µM) | MIC (Escherichia coli [20]): 8 µg/mL (≈ 6.23 µM) | MIC (Escherichia coli [21]): 8 µg/mL (≈ 6.23 µM) | MIC (Escherichia coli [22]): 8 µg/mL (≈ 6.23 µM) | MIC (Escherichia coli [2]): 2 µg/mL (≈ 1.56 µM) | MIC (Klebsiella pneumoniae [23]): 16 µg/mL (≈ 12.5 µM) | MIC (Klebsiella pneumoniae [24]): 32 µg/mL (≈ 24.9 µM) | MIC (Proteus mirabilis [25]): 64 µg/mL (≈ 49.9 µM) | MIC (Proteus mirabilis [26]): 32 µg/mL (≈ 24.9 µM) | MIC (Proteus vulgaris [3]): 32 µg/mL (≈ 24.9 µM) | MIC (Proteus vulgaris [27]): 128 µg/mL (≈ 99.8 µM) | MIC (Pseudomonas aeruginosa [28]): 16 µg/mL (≈ 12.5 µM) | MIC (Pseudomonas aeruginosa [4]): 16 µg/mL (≈ 12.5 µM) | MIC (Pseudomonas aeruginosa [29]): 64 µg/mL (≈ 49.9 µM) | MIC (Pseudomonas aeruginosa [30]): 128 µg/mL (≈ 99.8 µM) | MIC (Staphylococcus aureus): 0.063 µg/mL (≈ 0.0491 µM) | MIC (Serratia marcescens [31]): 32 µg/mL (≈ 24.9 µM) | MIC (Salmonella typhimurium): 16 µg/mL (≈ 12.5 µM) | ED50 (Streptococcus pyogenes [5]): 1.25 mg/kg | MIC (Shigella sonnei): 8 µg/mL (≈ 6.23 µM) | MIC (Streptococcus pyogenes [6]): 0.06 µg/mL (≈ 0.0468 µM) | MIC (Shigella dysenteriae): 4 µg/mL (≈ 3.12 µM) | MIC [7]: 0.063 µg/mL (≈ 0.0491 µM) | MIC (Serratia marcescens [32]): 16 µg/mL (≈ 12.5 µM) | MIC (Streptococcus pneumoniae): 0.125 µg/mL (≈ 0.0974 µM) | MIC [8]: 0.063 µg/mL (≈ 0.0491 µM) | MIC (Streptococcus pyogenes [9]): 0.063 µg/mL (≈ 0.0491 µM) | MIC (Pseudomonas aeruginosa [33]): 128 µg/mL (≈ 99.8 µM)

— ChEMBL document CHEMBL1125337, “Synthesis and antibacterial activity of a series of basic amides of teicoplanin and deglucoteicoplanin with polyamines” (J Med Chem, 1992)
